# Assay results published in ChEMBL document CHEMBL1142895, “Discovery of a new insecticide lead by optimizing a target-diverse scaffold: tetrazolinone derivatives” (2007).
# Calls of active or inactive are those of the source. The calls are words filed in the database; no cut-off is given here.
# Experiments:
# [1] = system: Radish; experiment: Inhibition of stem growth of Raphanus sativus at 100 mg/L; format: functional
# In short: (§1)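 Seeds of each species were grown in Petri dishes with 10 seeds per dish, at 28 °C, 70–80% RH, 16:8 h light:dark photoperiod and 3000 lx light for 5 days. Root and stem lengths were measured for the 10 seeds and averaged. Each test and its controls were run in three replicates, and the data were given probit analysis.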
# [2] = system: Radish; experiment: Inhibition of root growth of Raphanus sativus at 100 mg/L; format: functional; in short: as §1
# [3] = system: Brassica rapa subsp. oleifera; experiment: Herbicidal activity against Brassica campestris at 450 g ai/ha in greenhouse in vivo test; format: functional, organism-based
# [4] = system: Cucumis sativus; experiment: Herbicidal activity against Cucumis sativus at 450 g ai/ha in greenhouse in vivo test; format: functional, organism-based
# [5] = system: Cucumis sativus; experiment: Inhibition of stem growth of Cucumis sativus at 100 mg/L; format: functional; in short: as §1
# [6] = system: Triticum aestivum; experiment: Herbicidal activity against Triticum aestivum at 450 g ai/ha in greenhouse in vivo test; format: functional, organism-based
# [7] = system: Echinochloa crus-galli; experiment: Inhibition of stem growth of Echinochloa crus-galli at 100 mg/L; format: functional; in short: as §1
# [8] = system: Radish; experiment: Herbicidal activity against Raphanus sativus at 450 g ai/ha in greenhouse in vivo test; format: functional, organism-based
# [9] = system: Cucumis sativus; experiment: Inhibition of root growth of Cucumis sativus at 100 mg/L; format: functional; in short: as §1
# [10] = system: Tetranychus cinnabarinus; experiment: Insecticidal activity against Tetranychus cinnabarinus at 250 mg/L; format: functional
# In short: (§2)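 Groups of 10 of each species were placed in glass Petri dishes and sprayed with test solution using a Potter sprayer. After air-drying, they were held under normal rearing conditions. Mortality at 72 h was taken from the number and size of live larvae relative to untreated controls.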
# [11] = system: Brassica rapa subsp. oleifera; experiment: Inhibition of root growth of Brassica campestris at 100 mg/L; format: functional; in short: as §1
# [12] = system: Echinochloa crus-galli; experiment: Inhibition of root growth of Echinochloa crus-galli at 100 mg/L; format: functional; in short: as §1
# [13] = system: Echinochloa crus-galli; experiment: Herbicidal activity against Echinochloa crus-galli at 450 g ai/ha in greenhouse in vivo test; format: functional, organism-based
# [14] = system: Aphis; experiment: Insecticidal activity against Aphis medicagini at 250 mg/L; format: functional; in short: as §2
# [15] = system: Sorghum bicolor; experiment: Inhibition of root growth of Sorghum bicolor at 100 mg/L; format: functional; in short: as §1
# [16] = system: Brassica rapa subsp. oleifera; experiment: Inhibition of stem growth of Brassica campestris at 100 mg/L; format: functional; in short: as §1
# [17] = system: Triticum aestivum; experiment: Inhibition of stem growth of Triticum aestivum at 100 mg/L; format: functional; in short: as §1
# [18] = system: Sorghum bicolor; experiment: Inhibition of stem growth of Sorghum bicolor at 100 mg/L; format: functional; in short: as §1
# [19] = system: Triticum aestivum; experiment: Inhibition of root growth of Triticum aestivum at 100 mg/L; format: functional; in short: as §1
# [20] = system: Sorghum bicolor; experiment: Herbicidal activity against Sorghum bicolor at 450 g ai/ha in greenhouse in vivo test; format: functional, organism-based
Structure (SMILES),inhibition at 100 µg/mL [1] [%],inhibition at 100 µg/mL [2] [%],Activity [3],Activity [4],inhibition at 100 µg/mL [5] [%],Activity [6],inhibition at 100 µg/mL [7] [%],Activity [8],inhibition at 100 µg/mL [9] [%],Activity [10] [%],inhibition at 100 µg/mL [11] [%],inhibition at 100 µg/mL [12] [%],Activity [13],Activity [14] [%],inhibition at 100 µg/mL [15] [%],inhibition at 100 µg/mL [16] [%],inhibition at 100 µg/mL [17] [%],inhibition at 100 µg/mL [18] [%],inhibition at 100 µg/mL [19] [%],Activity [20]
Cc1ccc(Cn2nnn(-c3ccc(Cl)cc3)c2=O)cc1,0,0,inactive,inactive,0,inactive,0,inactive,0,0,0,0,inactive,3.3,0,0,0,0,0,inactive
CCOC(=O)C(C)n1nnn(-c2ccc(Cl)cc2)c1=O (stereo not given),50,70,inactive,inactive,0,inactive,0,inactive,0,97.1,0,0,inactive,0,95,0,70,40,80,inactive
O=c1c(Cn2nnn(-c3ccc(Cl)cc3)c2=O)coc2ccccc12,0,0,inactive,inactive,0,inactive,0,inactive,0,100,0,0,inactive,1.7,0,0,30,0,0,inactive
Cc1ccccc1Cn1nnn(-c2ccc(Cl)cc2)c1=O,0,0,inactive,inactive,0,inactive,0,inactive,0,2.9,0,0,inactive,21.7,0,0,30,0,0,inactive
CCOC(=O)CSc1nnc(Cn2nnn(-c3ccc(Cl)cc3)c2=O)s1,60,70,inactive,inactive,30,inactive,0,inactive,50,80,70,0,inactive,0,30,50,60,50,50,inactive
COc1cc(-n2nnn(C)c2=O)c(Cl)cc1Cl,0,0,inactive,inactive,60,inactive,30,inactive,60,100,0,30,inactive,0,70,0,50,30,70,inactive
C=CCn1nnn(-c2ccc(Cl)cc2)c1=O,80,80,inactive,inactive,30,inactive,50,inactive,40,4.3,50,0,inactive,3.3,60,50,80,60,80,inactive
C=CCSc1nnc(Cn2nnn(-c3ccc(Cl)cc3)c2=O)o1,60,60,inactive,inactive,50,inactive,0,inactive,60,96.8,80,0,inactive,5,0,70,0,0,0,inactive
CSc1nnc(Cn2nnn(-c3ccc(Cl)cc3)c2=O)s1,50,50,inactive,inactive,60,inactive,0,inactive,40,0,0,30,inactive,5.7,60,70,50,40,60,inactive
COc1cccc(Cn2nnn(-c3ccc(Cl)cc3)c2=O)c1,0,0,inactive,inactive,0,inactive,0,inactive,0,0,0,0,inactive,3.3,0,0,0,0,0,inactive
Cc1cccc(Cn2nnn(-c3ccc(Cl)cc3)c2=O)c1,70,80,inactive,inactive,0,inactive,0,inactive,0,4.3,80,0,inactive,8.3,0,90,0,0,0,inactive
CCOC(=O)CSc1nnc(Cn2nnn(-c3ccc(Cl)cc3)c2=O)o1,0,50,inactive,inactive,0,inactive,0,inactive,0,2.9,50,0,inactive,0,0,60,0,0,0,inactive
